Results taken from ChEMBL document CHEMBL4376891, “Benzenesulfonamide Derivatives as Calcium/Calmodulin-Dependent Protein Kinase Inhibitors and Antiviral Agents against Dengue and Zika Virus Infections” (J Med Chem, 2020).
The source made the active and inactive calls. No cut-off for these calls is given here.

Tests used:
dengue virus type 2 [1] = test: Antiviral activity against Dengue virus 2 infected in human BE(2)-C cells assessed as reduction in NS3 protein expression at 3.125 to 6.25 uM treated during 0 to 3 hrs post infection by Western blot analysis; format: functional, organism-based
Method in brief: (§1)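 Time-of-addition design: BE(2)C cells were infected with DENV-2 or ZIKV at MOI 1. Compound at 3.125 or 6.25 μM was present either during adsorption (0–3 hpi) or afterward (3–24 hpi). Viral protein was immunoblotted against actin, with the ratio as % of the solvent control.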

Influenza A virus = test: Antiviral activity of Influenza A virus (H1N1) infected in human HMC3 cells assessed as reduction in nucleoprotein protein expression at 0.781 to 12.5 uM incubated for 24 hrs by immunofluorescence microscopy; format: functional, organism-based
dengue virus type 2 [2] = test: Antiviral activity against DENV-2 NGC-N infected in Stat1-/- mouse assessed as effect on overall mouse survival at 2 to 8 mg/kg/day, po dosed immediately following viral infection followed by daily dosing for 6 days; format: functional, organism-based
Zika virus [3] = test: Antiviral activity against Zika virus infected in human BE(2)-C cells assessed as NS3 protein expression at 3.125 uM treated during 3 to 24 hrs post infection by Western blot analysis (reference value: 100%); format: functional; method in brief: as §1
Zika virus [4] = test: Antiviral activity against Zika virus infected in human BE(2)-C cells assessed as NS3 protein expression at 3.125 uM treated during 0 to 3 hrs post infection by Western blot analysis (reference value: 100%); format: functional; method in brief: as §1
dengue virus type 2 [5] = test: Antiviral activity against Dengue virus 2 infected in human BE(2)-C cells assessed as NS3 protein expression at 0.78 uM incubated for 48 hrs by Western blot analysis (reference value: 100%); format: functional
Method in brief: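 BE(2)C neuroblastoma cells in RPMI 1640 with 10% FBS were infected with DENV-2 PL046 at MOI 0.1 for 48 h, without or with compound at increasing concentrations. NS3 was immunoblotted with actin as loading control. The NS3:actin densitometry ratio was expressed as % of the DMSO control. Mean ± SD of 3 independent experiments.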

dengue virus type 2 [6] = test: Antiviral activity against Dengue virus 2 infected in human HMC3 cells assessed as reduction in NS3 protein expression at 1.56 to 12.5 uM incubated for 24 hrs by immunofluorescence microscopy; format: functional, organism-based
Zika virus [7] = test: Antiviral activity against Zika virus infected in human BE(2)-C cells assessed as NS3 protein expression at 0.78 uM incubated for 48 hrs by Western blot analysis (reference value: 100%); format: functional
Method in brief: (§2)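 BE(2)C cells were infected with ZIKV PRVABC59 at MOI 0.1 for 48 h, with or without compound at increasing concentrations. Viral protein was immunoblotted with actin as loading control. The band-density ratio was given as % of the solvent control. Mean ± SD, 3 independent experiments.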

Zika virus [8] = test: Antiviral activity against Zika virus infected in human BE(2)-C cells assessed as NS3 protein expression at 3.125 uM incubated for 48 hrs by Western blot analysis (reference value: 100%); format: functional; method in brief: as §2
Zika virus [9] = test: Antiviral activity against Zika virus infected in human BE(2)-C cells assessed as NS3 protein expression at 12.5 uM incubated for 48 hrs by Western blot analysis (reference value: 100%); format: functional; method in brief: as §2
Zika virus [10] = test: Antiviral activity against Zika virus infected in human BE(2)-C cells assessed as reduction in NS3 protein expression at 3.125 to 6.25 uM treated during 3 to 24 hrs post infection by Western blot analysis; format: functional, organism-based; method in brief: as §1
dengue virus type 2 [11] = test: Antiviral activity against Dengue virus 2 infected in human BE(2)-C cells assessed as reduction in viral entry at 3.125 to 6.25 uM incubated for 90 mins by plaque-forming assay relative to control; format: functional; set-up: scale not given: the % may be the effect or the level left
Method in brief: (§3)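 Virus entry: BE(2)C cells were incubated with DENV-2 or ZIKV for 90 min at 4 °C and washed cold. Cells were then treated with 3.125 or 6.25 μM compound at 37 °C for 1 h. Non-internalized virus was inactivated with 0.1 M glycine, pH 3, for 5 min. Cells were lysed by needle passage, and internalized virus was titrated by plaque assay. Mean ± SD, n = 3.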

Zika virus [12] = test: Antiviral activity against Zika virus infected in human BE(2)-C cells assessed as reduction in viral entry at 3.125 to 6.25 uM incubated for 90 mins by plaque-forming assay relative to control; format: functional; set-up: scale not given: the % may be the effect or the level left; method in brief: as §3
dengue virus type 2 [13] = test: Antiviral activity against Dengue virus 2 infected in human BE(2)-C cells transfected with shLacZ assessed as NS3 protein expression at 3.125 uM incubated for 48 hrs by Western blot analysis (reference value: 100%); format: functional
Zika virus [14] = test: Antiviral activity against Zika virus infected in human BE(2)-C cells assessed as suppression of viral-induced CaMKIIalpha activation at 3.125 uM incubated for 4 hrs by confocal microscopy; format: functional, organism-based
dengue virus type 2 [15] = test: Antiviral activity against DENV-2 NGC-N infected in Stat1-/- mouse assessed as improvement in overall mouse survival at 4 mg/kg, po dosed 8 hrs after infection and ending at day 6 after infection (8 hrs delay) relative to control; format: functional
Zika virus [16] = test: Antiviral activity against Zika virus infected in Stat1-/- mouse assessed as time delay in virus-induced mouse mortality at 8 mg/kg/day, po dosed immediately following viral infection followed by daily dosing for 6 days (reference value: 13 days); format: functional
dengue virus type 2 [17] = test: Antiviral activity against Dengue virus 2 infected in human BE(2)-C cells assessed as NS3 protein expression at 3.125 uM treated during 3 to 24 hrs post infection by Western blot analysis (reference value: 100%); format: functional; method in brief: as §1
dengue virus type 2 [18] = test: Antiviral activity against Dengue virus 2 infected in human BE(2)-C cells assessed as NS3 protein expression at 6.25 uM treated during 0 to 3 hrs post infection by Western blot analysis (reference value: 100%); format: functional; method in brief: as §1
dengue virus type 2 [19] = test: Antiviral activity against Dengue virus 2 infected in human BE(2)-C cells assessed as NS3 protein expression at 3.125 uM treated during 0 to 3 hrs post infection by Western blot analysis (reference value: 100%); format: functional; method in brief: as §1
Zika virus [20] = test: Antiviral activity against fluorescently labeled Zika virus infected in human BE(2)-C cells at 3.125 uM by confocal microscopy; format: functional, organism-based
Method in brief: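 DENV-2 or ZIKV was concentrated and labeled with atto-647N dye. BE(2)C cells were pretreated with solvent or 3.125 µM, then incubated at 37 °C with labeled DENV-2 for 30 min or ZIKV for 60 min. Cells were fixed in 4% paraformaldehyde, membranes stained with WGA-488, and intracellular virus signal imaged by confocal microscopy.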

dengue virus type 2 [21] = test: Antiviral activity against Dengue virus 2 infected in human BE(2)-C cells transfected with shCaMKIIalpha assessed as NS3 protein expression at 6.25 uM incubated for 48 hrs by Western blot analysis (reference value: 100%); format: functional
Zika virus [22] = test: Antiviral activity against Zika virus infected in human BE(2)-C cells transfected with shLacZ assessed as NS3 protein expression at 3.125 uM incubated for 48 hrs by Western blot analysis (reference value: 100%); format: functional
Zika virus [23] = test: Antiviral activity against Zika virus infected in human BE(2)-C cells transfected with shCaMKIIalpha assessed as NS3 protein expression at 3.125 uM incubated for 48 hrs by Western blot analysis (reference value: 100%); format: functional

`COc1ccc(S(=O)(=O)N(CCCC(=O)C2CCCCCC2)c2ccccc2)cc1` was tested, and the Activity (dengue virus type 2 [1]) was “Dose-dependent effect”, the Activity (Influenza A virus) was “Active” and the Activity (dengue virus type 2 [2]) was “inactive”. It also gave an Activity (Zika virus [3]) of 97.2%, an Activity (Zika virus [4]) of 60.1% and an Activity (dengue virus type 2 [5]) of 85.4%. The Activity (dengue virus type 2 [6]) was “Active”, the Activity (Zika virus [7]) was 89.6% and the Activity (Zika virus [8]) was 49.7%. The Activity (Zika virus [9]) was 0.1%, the Activity (Zika virus [10]) was “inactive” and the Activity (dengue virus type 2 [11]) was “<=70%”. For the same molecule, the Activity (Zika virus [12]) was 80%, the Activity (dengue virus type 2 [13]) was 62.2% and the Activity (Zika virus [14]) was “Active”. The Activity (dengue virus type 2 [15]) was 40%, the Time (Zika virus [16]) was 18 days and the Activity (dengue virus type 2 [17]) was 78.3%. For the same molecule, the Activity (dengue virus type 2 [18]) was 27.3%, the Activity (dengue virus type 2 [19]) was 72.5% and the Activity (Zika virus [20]) was “Active”. The Activity (dengue virus type 2 [21]) was 75.4%, the Activity (Zika virus [22]) was 102% and the Activity (Zika virus [23]) was 101%.
